One block for each compound: values may come before it.
Experiments:
Stromelysin-1 [1] = target: T1, Stromelysin-1 (Homo sapiens, UniProt P08254); test: Binding to stromelysin (MMP-3) in place of acetohydroxamic acid.; set-up: species or system Rattus norvegicus
Summary of the method: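 Binding detected by sensitivity-enhanced 15N HSQC on uniformly 15N-labeled stromelysin catalytic domain (residues 81-256), 0.3 mM protein in H2O/D2O 9:1 Tris buffer 50 mM pH 7.0, 20 mM CaCl2, 0.05% sodium azide. Ligands added from perdeuterated DMSO, screened at 25.0 mM each; spectra with versus without compound compared for shifts at 500 MHz.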

Stromelysin-1 [2] = target: T1, Stromelysin-1; test: Binding to stromelysin (MMP-3) in the presence of acetohydroxamic acid; set-up: species or system Rattus norvegicus
Summary of the method: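 Uniformly 15N-labeled stromelysin catalytic domain (residues 81-256) at 0.3 mM in 50 mM Tris, pH 7.0, H2O/D2O 9/1, with 20 mM CaCl2 and 0.05% sodium azide. Sensitivity-enhanced 15N HSQC spectra were recorded at 500 MHz with and without compound added in perdeuterated DMSO. Binding was read from changes in the HSQC spectrum.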

Stromelysin-1 [3] = target: T1, Stromelysin-1; test: Binding to stromelysin (MMP-3) in the presence of 1-Napthohydroxamate; set-up: species or system Rattus norvegicus
Summary of the method: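 Catalytic domain of stromelysin (residues 81-256), uniformly ¹⁵N-labeled, at 0.3 mM in H₂O/D₂O (9/1) with 50 mM Tris pH 7.0, 20 mM CaCl₂ and 0.05% sodium azide. Compounds were added from perdeuterated DMSO solutions. Binding was detected as changes in sensitivity-enhanced ¹⁵N HSQC spectra (500 MHz), recorded with and without compound.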

Stromelysin-1 [4] = target: T1, Stromelysin-1; test: Inhibition of Stromelysin (MMP-3); set-up: species or system Rattus norvegicus
Rattus norvegicus = test: Bioavailability after peroral administration at 30 mg/kg against Stromelysin in rat; assay type: ADME, organism-based
Summary of the method: (§1)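 Rats (4 per compound, across two studies) dosed orally at 30 mg/kg in hydroxypropyl methyl cellulose. Tail-vein blood drawn at intervals over 7 h, deproteinated with 2 volumes methanol containing 0.1% acetic acid. Drug level in the extract quantified by bioassay against recombinant stromelysin.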

[5] = Cmax was determined; assay type: ADME, organism-based; conditions: in vivo; summary of the method: as §1
[6] = Half-life period was determined; assay type: ADME; summary of the method: as §1

T1 sequence (P08254 whole entry, the tested form may be a part): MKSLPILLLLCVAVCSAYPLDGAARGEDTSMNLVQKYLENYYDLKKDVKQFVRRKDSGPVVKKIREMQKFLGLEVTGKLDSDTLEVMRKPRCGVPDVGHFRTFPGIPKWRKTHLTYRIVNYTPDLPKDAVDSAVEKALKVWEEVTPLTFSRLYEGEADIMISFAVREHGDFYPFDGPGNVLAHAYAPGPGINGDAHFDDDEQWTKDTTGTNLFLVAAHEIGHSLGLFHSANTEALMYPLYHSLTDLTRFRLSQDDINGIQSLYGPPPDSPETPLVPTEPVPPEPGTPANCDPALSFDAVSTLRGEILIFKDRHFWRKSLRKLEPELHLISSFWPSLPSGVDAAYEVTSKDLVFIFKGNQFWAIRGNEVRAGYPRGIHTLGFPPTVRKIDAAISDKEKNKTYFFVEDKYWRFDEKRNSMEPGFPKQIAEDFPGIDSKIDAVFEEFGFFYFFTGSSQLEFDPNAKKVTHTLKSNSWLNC

SMILES: O=C(O)c1ccccc1O [SALICYLIC ACID]
Kd (Stromelysin-1 [1]): > 25000 µM

SMILES: NC(=O)c1ccccc1O [SALICYLAMIDE]
Kd (Stromelysin-1 [1]): > 25000 µM

SMILES: O=C(CC(=O)C(F)(F)F)c1ccccc1
Kd (Stromelysin-1 [1]): > 25000 µM

SMILES: SCc1cccs1
Kd (Stromelysin-1 [1]): 150 µM

SMILES: O=C(NO)c1cccc2ccccc12
Kd (Stromelysin-1 [1]): 50 µM
IC50 (Stromelysin-1 [4]): 50 µM

SMILES: N#Cc1ccc(-c2ccc(OCCC(=O)NO)cc2)cc1
IC50 (Rattus norvegicus): 0.057 µM

SMILES: N#CCc1cccc(-c2ccc(S(=O)(=O)CCOc3ccc4ccccc4c3C(=O)NO)cc2)c1
IC50 (Stromelysin-1 [4]): 0.062 µM

SMILES: c1ccc(-c2ccncc2)cc1
Kd (Stromelysin-1 [3]): 900 µM

SMILES: O=C(O)CCS [MERCAPTOPROPIONIC ACID]
Kd (Stromelysin-1 [1]): 3000 µM

SMILES: N#Cc1ccc(-c2ccc(OCCOc3ccc4ccccc4c3C(=O)NO)cc2)cc1
Cmax [5]: 28 µM
half-life [6]: 2 h
IC50 (Rattus norvegicus): 0.34 µM

SMILES: Oc1ccc(-c2ccc(O)cc2)cc1
Kd (Stromelysin-1 [3]): 150 µM

The next lines start with the values.

Kd (Stromelysin-1 [1]): > 25000 µM
SMILES: CCOC(=O)CC(=O)C(F)(F)F

Kd (Stromelysin-1 [2]): < 50 µM
Kd (Stromelysin-1 [3]): < 50 µM
SMILES: N#Cc1ccc(-c2ccc(O)cc2)cc1

Kd (Stromelysin-1 [1]): > 25000 µM
SMILES: CC(=O)c1ccccn1

IC50 (Stromelysin-1 [4]): 10 µM
SMILES: COc1ccc(-c2ccc(S(=O)(=O)NCCc3ccc4ccccc4c3C(=O)NO)cc2)cc1

IC50 (Stromelysin-1 [4]): 10 µM
SMILES: N#Cc1ccc(-c2ccc(OCCCOc3ccc4ccccc4c3C(=O)NO)cc2)cc1

Kd (Stromelysin-1 [1]): 7000 µM
SMILES: O=C(NO)c1ccccc1 [BENZOHYDROXAMATE]

IC50 (Stromelysin-1 [4]): > 10 µM
SMILES: N#Cc1ccc(-c2ccc(OCc3ccc4ccccc4c3C(=O)NO)cc2)cc1

Kd (Stromelysin-1 [1]): > 25000 µM
SMILES: NC(=O)NO [HYDROXYUREA]

Kd (Stromelysin-1 [1]): > 25000 µM
SMILES: CCOC(=O)NO [ETHYL HYDROXYCARBAMATE]

Reference: ChEMBL document CHEMBL1135830, “NMR-based modification of matrix metalloproteinase inhibitors with improved bioavailability” (J Med Chem, 2002)
